These results are taken from ChEMBL document CHEMBL4406821, “Novel dual inhibitors targeting CDK4 and VEGFR2 synergistically suppressed cancer progression and angiogenesis” (Eur J Med Chem, 2019).

The source made the active and inactive calls. No cut-off for these calls is given here.

The nature of data set [1]: Cmax in Sprague-Dawley rat at 10 mg/kg, po by HPLC-MS analysis. It is filed as ADME, organism-based. Also on record: dose 10 mg/kg, route oral. Conditions: in vivo. The essentials: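 Rats fitted with jugular vein catheters for serial blood sampling. Compound dissolved in saline with 5% (v/v) DMSO and given as a single 10 mg/kg dose iv or po after an overnight fast, n = 5 per group. Plasma isolated at once and measured by HPLC with tandem MS detection. Parameters derived by noncompartmental fitting.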

Data set [2] has as its target Calcium/calmodulin-dependent protein kinase type IV (Homo sapiens) (UniProt Q16566). Briefly: Inhibition of recombinant full length human CAMK4 at 1 uM using calmodulin as substrate incubated for 40 mins in presence of [gamma-33P]-ATP by scintillation counting method relative to control. The gist of the method:
(§1)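 Kinase panel profiling at 1 μM performed by Eurofins KinaseProfiler; percent inhibition reported as mean of two independent experiments.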

Data set [3] addresses Transient receptor potential cation channel subfamily M member 7 (Homo sapiens) (UniProt Q96QT4). Briefly: Inhibition of recombinant human CHAK1 (1180 to end residues) at 1 uM using myelin ba as substrate incubated for 40 mins in presence of [gamma-33P]-ATP by scintillation counting method relative to control. The gist of the method:
(§2)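 Tested at a single 1 uM in an outsourced commercial kinase-profiling panel, read as percent inhibition. Each value is the mean of two independent experiments.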

For data set [4], the target named is Casein kinase I isoform gamma-1 (Homo sapiens) (UniProt Q9HCP0). Briefly: Inhibition of recombinant human CK1gamma1 (25 to 355 residues) at 1 uM using KRRRALS(p)VAS as substrate incubated for 40 mins in presence of [gamma-33P]-ATP by scintillation counting method relative to control. The gist of the method: as §1
In data set [5] the target is Serine/threonine-protein kinase DCLK2 (Homo sapiens) (UniProt Q8N568). Kind of data set: Inhibition of recombinant human DCAMKL2 (376 to end residues) at 1 uM using KKLNRTLSFAEPG as substrate incubated for 40 mins in presence of [gamma-33P]-ATP by scintillation counting method relative to control. The gist of the method: as §2
In data set [6] the target is Epidermal growth factor receptor (Homo sapiens) (UniProt P00533). Briefly: Inhibition of recombinant human EGFR (696 to end residues) at 1 uM using poly(Glu, Tyr) 4:1 as substrate incubated for 40 mins in presence of [gamma-33P]-ATP by scintillation counting method relative to control. The gist of the method: as §1
The target of data set [7] is Receptor tyrosine-protein kinase erbB-2 (Homo sapiens) (UniProt P04626). Kind of data set: Inhibition of recombinant human ERBB2 (676 to end residues) at 1 uM using poly (Glu, Tyr) 4:1 as substrate incubated for 40 mins in presence of [gamma-33P]-ATP by scintillation counting method relative to control.
Data set [8] addresses Insulin receptor (Homo sapiens) (UniProt P06213). Kind of data set: Inhibition of recombinant human IR (1005 to 1310 residues) at 1 uM using KKKSPGEYVNIEFG as substrate incubated for 40 mins in presence of [gamma-33P]-ATP by scintillation counting method relative to control.
For data set [9], the target named is Serine/threonine-protein kinase 10 (Homo sapiens) (UniProt O94804). Kind of data set: Inhibition of recombinant human LOK (1 to 348 residues) at 1 uM using RLGRDKYKTLRQIRQ as substrate incubated for 40 mins in presence of [gamma-33P]-ATP by scintillation counting method relative to control.
Data set [10] concerns the target Serine/threonine-protein kinase mTOR (Homo sapiens) (UniProt P42345). Briefly: Inhibition of recombinant human full length mTOR at 1 uM using as peptide substrate incubated for 40 mins in presence of [gamma-33P]-ATP by scintillation counting method relative to control. The gist of the method: (§3)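 Single-point inhibition at 1 uM measured in a commercial kinase profiling panel (KinaseProfiler); each value is the mean of two independent experiments.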

Data set [11] concerns the target Serine/threonine-protein kinase Nek7 (Homo sapiens) (UniProt Q8TDX7). Briefly: Inhibition of recombinant human NEK7 (2 to end residues) at 1 uM using FLAKSFGSPNRAYKK as substrate incubated for 40 mins in presence of [gamma-33P]-ATP by scintillation counting method relative to control.
The subject of data set [12] is Platelet-derived growth factor receptor alpha (Homo sapiens), P16234 [V561D]. Kind of data set: Inhibition of recombinant human PDGFRalpha V561D mutant (550 to end residues) at 1 uM using GGMEDIYFEFMGGKKK as substrate incubated for 40 mins in presence of [gamma-33P]-ATP by scintillation counting method relative to control. The gist of the method:
as §2

In data set [13] the target is Ribosomal protein S6 kinase alpha-3 (Homo sapiens) (UniProt P51812). Briefly: Inhibition of recombinant human RSK2 (2 to end residues) at 1 uM using KKKNRTLSVA as substrate incubated for 40 mins in presence of [gamma-33P]-ATP by scintillation counting method relative to control.
Data set [14] has as its target Mitogen-activated protein kinase 11 (Homo sapiens) (UniProt Q15759). Briefly: Inhibition of recombinant human full length SAPK2b at 1 uM using myelin basic protein as substrate incubated for 40 mins in presence of [gamma-33P]-ATP by scintillation counting method relative to control. The gist of the method:
as §3

Data set [15] addresses Tyrosine-protein kinase TXK (Homo sapiens) (UniProt P42681). Kind of data set: Inhibition of recombinant human TXK (256 to end residues) at 1 uM using GEEPLYWSFPAKKK as substrate incubated for 40 mins in presence of [gamma-33P]-ATP by scintillation counting method relative to control. The gist of the method:
as §2

Data set [16] deals with Serine/threonine-protein kinase VRK2 (Homo sapiens) (UniProt Q86Y07). Briefly: Inhibition of recombinant human VRK2 (1 to 336 residues) at 1 uM using casein as substrate incubated for 40 mins in presence of [gamma-33P]-ATP by scintillation counting method relative to control. The gist of the method:
as §2

Data set [17] has as its target Serine/threonine-protein kinase WNK2 (Homo sapiens) (UniProt Q9Y3S1). Kind of data set: Inhibition of recombinant human WNK2 (166 to 489 residues) at 1 uM using myelin basic protein as substrate incubated for 40 mins in presence of [gamma-33P]-ATP by scintillation counting method relative to control.
For data set [18], the target named is SRSF protein kinase 1 (Homo sapiens) (UniProt Q96SB4). Kind of data set: Inhibition of recombinant human SRPK1 (2 to end residues) at 1 uM using RSRSRSRSRSRSRSR as substrate incubated for 40 mins in presence of [gamma-33P]-ATP by scintillation counting method relative to control.
A short description of data set [19]: Toxicity in BALB/c mouse assessed as effect on blood parameter by measuring hemoglobin content at 40 mg/kg, po administered once two days for 4 times by hematology analyzer. Conditions: in vivo.
Data set [20] deals with T47D. Briefly: Induction of apoptosis in human T47D cells at 40 nM incubated for 48 hrs by annexin V FITC and propidium iodide staining based flow cytometry. In kind it is functional, cell-based. The gist of the method: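 Annexin V-FITC/PI double staining with flow-cytometric readout. MDA-MB-231, T-47D, SiHa and HeLa cells were treated with graded concentrations for 48 h. MDA-MB-231 and T-47D were grown in DMEM and SiHa in 1640 medium, each with 10% FBS and 1% penicillin/streptomycin at 37°C under 5% CO2. Early- and late-stage apoptotic fractions were scored.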
(A flow cytometer gives signals particle by particle.)

Tyrosine-protein kinase TXK (Homo sapiens), sequence (P42681 whole entry): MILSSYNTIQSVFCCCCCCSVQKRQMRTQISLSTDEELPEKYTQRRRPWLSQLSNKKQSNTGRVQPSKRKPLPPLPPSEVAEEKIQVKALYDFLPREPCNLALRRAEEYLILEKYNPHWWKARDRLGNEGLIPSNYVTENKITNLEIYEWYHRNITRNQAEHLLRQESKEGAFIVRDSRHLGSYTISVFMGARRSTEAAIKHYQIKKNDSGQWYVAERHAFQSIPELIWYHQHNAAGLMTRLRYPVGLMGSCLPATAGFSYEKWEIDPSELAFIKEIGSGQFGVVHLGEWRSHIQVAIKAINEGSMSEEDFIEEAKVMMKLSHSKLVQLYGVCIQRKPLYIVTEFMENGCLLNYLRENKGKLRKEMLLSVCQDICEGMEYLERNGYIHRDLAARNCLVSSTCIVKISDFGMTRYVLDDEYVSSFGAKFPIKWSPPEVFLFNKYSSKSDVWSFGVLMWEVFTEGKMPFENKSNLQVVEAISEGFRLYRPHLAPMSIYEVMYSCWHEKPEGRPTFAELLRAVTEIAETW
Mitogen-activated protein kinase 11 (Homo sapiens), sequence (Q15759 whole entry): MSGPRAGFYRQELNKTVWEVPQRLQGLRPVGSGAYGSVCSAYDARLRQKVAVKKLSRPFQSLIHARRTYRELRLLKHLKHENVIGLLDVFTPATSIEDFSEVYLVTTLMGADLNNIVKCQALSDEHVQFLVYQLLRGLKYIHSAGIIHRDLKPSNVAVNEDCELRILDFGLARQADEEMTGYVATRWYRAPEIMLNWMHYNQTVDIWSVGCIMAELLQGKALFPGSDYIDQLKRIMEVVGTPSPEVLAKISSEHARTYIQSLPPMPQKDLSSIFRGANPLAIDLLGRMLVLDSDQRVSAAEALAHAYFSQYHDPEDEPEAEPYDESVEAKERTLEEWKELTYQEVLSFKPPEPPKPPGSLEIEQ
Calcium/calmodulin-dependent protein kinase type IV (Homo sapiens), sequence (Q16566 whole entry): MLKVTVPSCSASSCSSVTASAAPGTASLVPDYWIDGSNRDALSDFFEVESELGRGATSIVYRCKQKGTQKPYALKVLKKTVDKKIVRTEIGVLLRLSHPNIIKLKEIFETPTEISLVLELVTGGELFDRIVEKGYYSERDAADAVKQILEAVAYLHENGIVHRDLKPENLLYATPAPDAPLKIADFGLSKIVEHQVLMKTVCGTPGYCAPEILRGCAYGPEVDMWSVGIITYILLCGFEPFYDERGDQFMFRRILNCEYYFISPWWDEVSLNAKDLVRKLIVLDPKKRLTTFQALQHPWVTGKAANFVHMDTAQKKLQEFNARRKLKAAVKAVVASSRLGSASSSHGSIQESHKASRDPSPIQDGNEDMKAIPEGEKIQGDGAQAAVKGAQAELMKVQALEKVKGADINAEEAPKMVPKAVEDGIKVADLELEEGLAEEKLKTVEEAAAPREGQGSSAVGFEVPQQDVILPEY
Casein kinase I isoform gamma-1 (Homo sapiens), sequence (Q9HCP0 whole entry, looked up, the tested form may be a part, canonical isoform): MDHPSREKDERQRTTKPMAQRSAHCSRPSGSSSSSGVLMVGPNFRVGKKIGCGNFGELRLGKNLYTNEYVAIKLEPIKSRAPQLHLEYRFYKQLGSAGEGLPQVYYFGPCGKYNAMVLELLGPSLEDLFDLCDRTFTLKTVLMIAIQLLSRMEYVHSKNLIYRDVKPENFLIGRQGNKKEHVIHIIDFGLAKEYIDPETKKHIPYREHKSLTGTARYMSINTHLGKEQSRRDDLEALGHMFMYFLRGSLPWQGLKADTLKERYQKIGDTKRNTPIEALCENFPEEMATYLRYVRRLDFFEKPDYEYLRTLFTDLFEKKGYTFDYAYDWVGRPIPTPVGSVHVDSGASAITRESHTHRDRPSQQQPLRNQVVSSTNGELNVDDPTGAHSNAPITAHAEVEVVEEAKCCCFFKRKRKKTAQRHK
SRSF protein kinase 1 (Homo sapiens), sequence (Q96SB4 whole entry): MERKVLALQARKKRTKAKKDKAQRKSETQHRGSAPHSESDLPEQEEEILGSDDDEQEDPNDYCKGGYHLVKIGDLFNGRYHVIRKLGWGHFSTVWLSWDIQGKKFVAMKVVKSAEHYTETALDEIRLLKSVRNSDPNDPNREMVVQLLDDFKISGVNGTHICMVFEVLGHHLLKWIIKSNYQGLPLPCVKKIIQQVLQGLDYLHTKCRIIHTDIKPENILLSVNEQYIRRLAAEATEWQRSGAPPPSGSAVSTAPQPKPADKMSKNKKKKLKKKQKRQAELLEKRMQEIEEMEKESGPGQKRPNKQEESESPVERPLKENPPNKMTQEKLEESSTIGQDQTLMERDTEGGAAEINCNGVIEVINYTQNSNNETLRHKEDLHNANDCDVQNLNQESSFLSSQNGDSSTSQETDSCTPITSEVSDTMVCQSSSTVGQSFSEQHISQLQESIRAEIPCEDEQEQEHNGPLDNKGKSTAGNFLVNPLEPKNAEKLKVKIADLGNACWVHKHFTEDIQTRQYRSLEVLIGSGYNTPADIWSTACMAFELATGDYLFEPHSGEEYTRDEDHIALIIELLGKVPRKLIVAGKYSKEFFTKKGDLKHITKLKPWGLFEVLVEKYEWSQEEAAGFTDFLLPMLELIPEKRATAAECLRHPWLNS
Receptor tyrosine-protein kinase erbB-2 (Homo sapiens), sequence (P04626 whole entry, the tested form may be a part): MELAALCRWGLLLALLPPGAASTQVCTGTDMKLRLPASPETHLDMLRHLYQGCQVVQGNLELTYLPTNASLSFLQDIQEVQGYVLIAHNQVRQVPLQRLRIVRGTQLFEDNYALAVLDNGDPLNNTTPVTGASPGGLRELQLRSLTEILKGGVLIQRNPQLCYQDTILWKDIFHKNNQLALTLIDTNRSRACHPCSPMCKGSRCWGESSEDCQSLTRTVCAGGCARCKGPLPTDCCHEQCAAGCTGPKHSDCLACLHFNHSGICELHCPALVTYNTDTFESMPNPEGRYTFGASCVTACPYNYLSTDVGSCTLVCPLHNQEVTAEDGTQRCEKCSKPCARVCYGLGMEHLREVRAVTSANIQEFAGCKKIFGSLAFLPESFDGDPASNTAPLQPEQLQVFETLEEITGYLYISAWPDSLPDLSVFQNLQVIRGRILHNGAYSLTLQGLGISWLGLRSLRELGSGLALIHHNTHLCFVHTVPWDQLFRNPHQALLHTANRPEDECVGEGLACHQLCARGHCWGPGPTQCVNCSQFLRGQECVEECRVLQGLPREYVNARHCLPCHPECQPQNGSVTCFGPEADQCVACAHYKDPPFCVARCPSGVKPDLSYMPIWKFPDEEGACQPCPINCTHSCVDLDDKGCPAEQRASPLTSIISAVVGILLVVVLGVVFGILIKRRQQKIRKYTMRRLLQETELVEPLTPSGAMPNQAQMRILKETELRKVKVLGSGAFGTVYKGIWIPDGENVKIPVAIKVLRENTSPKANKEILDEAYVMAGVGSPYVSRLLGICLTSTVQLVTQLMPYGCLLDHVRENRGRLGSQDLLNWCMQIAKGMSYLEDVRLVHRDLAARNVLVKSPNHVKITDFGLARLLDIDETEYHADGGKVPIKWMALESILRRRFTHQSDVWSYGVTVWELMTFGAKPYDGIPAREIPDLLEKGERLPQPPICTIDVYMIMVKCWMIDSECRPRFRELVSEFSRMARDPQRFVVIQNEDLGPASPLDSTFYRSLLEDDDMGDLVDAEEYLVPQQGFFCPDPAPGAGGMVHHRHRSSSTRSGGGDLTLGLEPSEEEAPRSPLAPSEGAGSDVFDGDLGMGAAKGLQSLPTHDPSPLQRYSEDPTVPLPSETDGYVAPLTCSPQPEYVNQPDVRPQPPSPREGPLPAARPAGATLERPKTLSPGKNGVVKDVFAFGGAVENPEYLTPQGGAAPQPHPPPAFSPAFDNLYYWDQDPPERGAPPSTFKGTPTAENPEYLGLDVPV
Insulin receptor (Homo sapiens), sequence (P06213 28-758 limits assumed): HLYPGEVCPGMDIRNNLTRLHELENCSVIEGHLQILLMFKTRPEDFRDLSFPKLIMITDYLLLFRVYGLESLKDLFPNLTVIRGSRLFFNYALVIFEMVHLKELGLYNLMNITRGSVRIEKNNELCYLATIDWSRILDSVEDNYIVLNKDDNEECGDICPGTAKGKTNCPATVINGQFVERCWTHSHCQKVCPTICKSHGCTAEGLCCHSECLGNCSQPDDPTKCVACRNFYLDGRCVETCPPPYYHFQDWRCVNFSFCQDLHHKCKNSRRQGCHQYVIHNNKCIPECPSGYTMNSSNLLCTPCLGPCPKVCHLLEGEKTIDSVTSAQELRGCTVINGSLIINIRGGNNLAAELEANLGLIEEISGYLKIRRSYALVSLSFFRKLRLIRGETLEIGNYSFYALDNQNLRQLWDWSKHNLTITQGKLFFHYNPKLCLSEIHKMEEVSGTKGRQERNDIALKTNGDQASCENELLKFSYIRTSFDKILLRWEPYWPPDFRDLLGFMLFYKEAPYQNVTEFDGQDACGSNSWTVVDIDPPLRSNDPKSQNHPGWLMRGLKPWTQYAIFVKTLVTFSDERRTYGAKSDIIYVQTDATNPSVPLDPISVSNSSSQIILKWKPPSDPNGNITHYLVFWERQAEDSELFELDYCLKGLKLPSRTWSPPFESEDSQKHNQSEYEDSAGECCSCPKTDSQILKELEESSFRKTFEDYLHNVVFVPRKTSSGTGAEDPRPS
Insulin receptor (Homo sapiens), sequence (P06213 763-1382 limits assumed): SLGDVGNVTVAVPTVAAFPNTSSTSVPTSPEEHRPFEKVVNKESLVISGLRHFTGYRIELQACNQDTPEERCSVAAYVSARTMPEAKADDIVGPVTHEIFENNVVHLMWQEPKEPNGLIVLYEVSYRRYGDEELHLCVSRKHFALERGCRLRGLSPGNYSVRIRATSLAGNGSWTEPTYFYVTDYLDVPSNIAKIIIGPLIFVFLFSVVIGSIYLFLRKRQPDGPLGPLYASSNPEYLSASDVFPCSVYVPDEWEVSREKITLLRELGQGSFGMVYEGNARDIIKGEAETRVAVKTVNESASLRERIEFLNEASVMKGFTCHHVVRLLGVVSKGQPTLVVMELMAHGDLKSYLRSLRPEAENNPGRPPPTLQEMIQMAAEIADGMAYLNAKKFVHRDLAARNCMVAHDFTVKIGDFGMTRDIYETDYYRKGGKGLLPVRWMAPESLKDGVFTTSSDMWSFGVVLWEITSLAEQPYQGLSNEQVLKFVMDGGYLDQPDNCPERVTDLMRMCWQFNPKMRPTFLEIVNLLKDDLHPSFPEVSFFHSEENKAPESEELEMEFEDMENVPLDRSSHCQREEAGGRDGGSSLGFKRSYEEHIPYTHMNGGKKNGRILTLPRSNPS

Broadly, the Cmax is the highest concentration seen after dosing. A word on the inhibition: it is the share of the control response that was lost under treatment. `Cc1ccc(NC(=O)C2(C(=O)Nc3ccc(Nc4ncc(F)c(-c5cc(F)c6nc(C)n(C(C)C)c6c5)n4)cc3)CC2)cc1` gave a Cmax in data set [1] of 1000 ng/mL. Also, the inhibition in data set [2] is 6%; in data set [3] it was 0%; in [4] it was 23%; in [5], 0%; in data set [6], 28%; in [7], 3%. Moreover, the inhibition in data set [8] was 35%; in data set [9], 93%; in [10] it was 0%; in data set [11], 3%; in data set [12], 70%; in [13], 19%. In addition, the inhibition in [14] came out at 0%; in data set [15], 0%; in data set [16] it was 0%; in [17] it was 47%; in data set [18], 21%. The Activity entry in [19] is “Non-Toxic”.

In the case of `COc1cc2nccc(Oc3ccc(NC(=O)C4(C(=O)Nc5ccc(F)cc5)CC4)cc3)c2cc1OC` [CABOZANTINIB], in data set [20], the result was Active.
